Experimental data taken from ChEMBL document CHEMBL5724801, “EUbOPEN Chemogenomics Library - Multiplex” (2024).
Several values for one entry are separate records, joined by “and”; a condition that tells them apart may be missing. Equal entries are not always repeated.

Experiments:
U2OS = experiment: Multiplex assay against U2OS; assay type: toxicity, cell-based; settings: human
Method in brief: (§1)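 Tubulin, mitochondrial-mass and membrane-permeability phenotypes are per cents of healthy-nucleus cells. Cells were gated by CellPathfinder machine learning into Hoechst high-intensity objects or normal cells, normal cells into healthy, pyknosed or fragmented nuclei, and pyknosed cells into mitotic or apoptotic. Before that, live cells stained at seeding with Hoechst33342, BioTracker Green Microtubule Cytoskeleton Dye, MitoTracker Red and Annexin V Alexa Fluor 680 were imaged on a CQ1 microscope at 37°C and 5% CO2 after compound addition.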

HEK-293T = experiment: Multiplex assay against HEK293T; assay type: toxicity, cell-based; settings: human; method in brief: as §1
[1] = 24 h, 1 µM, compound concentration 1 uM
[2] = 24 h, 10 µM, compound concentration 10 uM
[3] = 48 h, 1 µM, compound concentration 1 uM
[4] = 48 h, 10 µM, compound concentration 10 uM
[5] = 12 h, 1 µM, compound concentration 1 uM
[6] = 12 h, 10 µM, compound concentration 10 uM

## CN(C)Cc1cccc(NC(=C2C(=O)Nc3cc(C(N)=O)ccc32)c2ccccc2)c1
U2OS; [1]
  Population Pyknosed Nuclei (%): 9.33% and 14.51%
  Population Tubulin-Different-Phenotype (%): 1.47% and 0.61%
  Total Cell Count: 536 and 193
U2OS; [2]
  Population Apoptotic (%): 50.75% and 51.72%
  Population Healthy Nuclei (%): 82.77% and 70.62%
  Population Hoechst High Intensity Objects (%): 0%
  Population Membrane Permeable-Phenotype (%): 2.06% and 8.72%
  Population Mitotic Cells (%): 49.25% and 48.28%
  Population Normal (%): 100%
  Population Pyknosed Nuclei (%): 14.26% and 13.74%
  Population Tubulin-Different-Phenotype (%): 4.88% and 2.68%
  Total Cell Count: 470 and 211
U2OS; [3]
  Population Apoptotic (%): 48.91% and 34.38%
  Population Fragmented Nuclei (%): 3.29% and 3.37%
  Population Healthy Nuclei (%): 86.93% and 86.81%
  Population Hoechst High Intensity Objects (%): 0.11% and 0%
  Population Membrane Permeable-Phenotype (%): 1.34% and 2.47%
  Population Mitochondria Different-Phenotype (%): 0.37% and 3.53%
  Population Mitotic Cells (%): 51.09% and 65.62%
  Population Normal (%): 99.89% and 100%
  Population Pyknosed Nuclei (%): 9.78% and 9.82%
  Population Tubulin-Different-Phenotype (%): 1.1% and 0.71%
  Total Cell Count: 942 and 326
U2OS; [4]
  Population Apoptotic (%): 57.52% and 51.28%
  Population Healthy Nuclei (%): 81.24% and 71.84%
  Population Hoechst High Intensity Objects (%): 0%
  Population Membrane Permeable-Phenotype (%): 3.41% and 6.53%
  Population Mitochondria Different-Phenotype (%): 0.33% and 7.54%
  Population Mitotic Cells (%): 42.48% and 48.72%
  Population Normal (%): 100%
  Population Pyknosed Nuclei (%): 14.93% and 14.08%
  Population Tubulin-Different-Phenotype (%): 4.88% and 7.04%
  Total Cell Count: 757 and 277
HEK-293T; [5]
  Population Apoptotic (%): 11.04% and 8.47%
  Population Fragmented Nuclei (%): 2.49% and 2.04%
  Population Hoechst High Intensity Objects (%): 0.28% and 0%
  Population Membrane Permeable-Phenotype (%): 0.51% and 7.69%
  Population Mitochondria Different-Phenotype (%): 22.73% and 15.38%
  Population Mitotic Cells (%): 88.96% and 91.53%
  Population Normal (%): 99.72% and 100%
  Population Pyknosed Nuclei (%): 42.66% and 80.27%
  Total Cell Count: 362 and 147
HEK-293T; [6]
  Population Apoptotic (%): 15.53% and 28.8%
  Population Fragmented Nuclei (%): 3.04% and 4.44%
  Population Healthy Nuclei (%): 56.2% and 26.11%
  Population Hoechst High Intensity Objects (%): 0.25% and 0%
  Population Membrane Permeable-Phenotype (%): 0.45% and 2.13%
  Population Mitochondria Different-Phenotype (%): 20.72% and 17.02%
  Population Mitotic Cells (%): 84.47% and 71.2%
  Population Normal (%): 99.75% and 100%
  Population Pyknosed Nuclei (%): 40.76% and 69.44%
  Population Tubulin-Different-Phenotype (%): 14.86% and 40.43%
  Total Cell Count: 396 and 180
HEK-293T; [1]
  Population Apoptotic (%): 13.33% and 15.56%
  Population Fragmented Nuclei (%): 0.9% and 4.61%
  Population Healthy Nuclei (%): 77.6% and 36.18%
  Population Hoechst High Intensity Objects (%): 0.18% and 0.65%
  Population Membrane Permeable-Phenotype (%): 1.39% and 1.82%
  Population Mitochondria Different-Phenotype (%): 9.47% and 14.55%
  Population Mitotic Cells (%): 86.67% and 84.44%
  Population Normal (%): 99.82% and 99.35%
  Population Pyknosed Nuclei (%): 21.51% and 59.21%
  Population Tubulin-Different-Phenotype (%): 13.16% and 7.27%
HEK-293T; [2]
  Population Apoptotic (%): 26.06% and 39.09%
  Population Fragmented Nuclei (%): 1.76% and 3.57%
  Population Healthy Nuclei (%): 66.02% and 40.31%
  Population Hoechst High Intensity Objects (%): 0.19% and 0%
  Population Membrane Permeable-Phenotype (%): 0.89% and 0%
  Population Mitochondria Different-Phenotype (%): 22.78% and 25.32%
  Population Mitotic Cells (%): 73.94% and 60.91%
  Population Normal (%): 99.81% and 100%
  Population Pyknosed Nuclei (%): 32.23% and 56.12%
  Population Tubulin-Different-Phenotype (%): 32.25% and 18.99%
  Total Cell Count: 513 and 196
HEK-293T; [3]
  Population Apoptotic (%): 10.07% and 19.05%
  Population Fragmented Nuclei (%): 1.84% and 0.58%
  Population Healthy Nuclei (%): 85.36% and 62.57%
  Population Hoechst High Intensity Objects (%): 0%
  Population Membrane Permeable-Phenotype (%): 5.39% and 0.93%
  Population Mitochondria Different-Phenotype (%): 17.15% and 29.91%
  Population Mitotic Cells (%): 89.93% and 80.95%
  Population Normal (%): 100%
  Population Pyknosed Nuclei (%): 12.8% and 36.84%
HEK-293T; [4]
  Population Apoptotic (%): 19.7% and 35.71%
  Population Fragmented Nuclei (%): 2.75% and 2.37%
  Population Healthy Nuclei (%): 80.73% and 58.89%
  Population Hoechst High Intensity Objects (%): 0.12% and 0.39%
  Population Membrane Permeable-Phenotype (%): 4.19% and 2.01%
  Population Mitochondria Different-Phenotype (%): 43.1% and 38.26%
  Population Mitotic Cells (%): 80.3% and 64.29%
  Population Normal (%): 99.88% and 99.61%
  Population Pyknosed Nuclei (%): 16.52% and 38.74%
